For orientation: T/C means the result in the treated group divided by that in the control group, in per cent. One may read the IC50 as the midpoint of a concentration-inhibition curve. In general, half-life refers to how long it takes for the measured level to halve.

Data set [1] deals with RPMI-8226. As to the kind of experiment: Antitumour activity against luciferase expressing human RPMI8226 cells xenografted in NOD/SCID mouse assessed as tumor growth at 2 mg/kg, iv qd for 21 days by caliper method relative to control. The data set is classed as functional. The method, boiled down:
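NOD/SCID mice given subcutaneous 5 × 10^6 luciferase-expressing RPMI-8226 cells. Randomized at mean tumour 100-150 mm3, n = 3 per group. Dosed i.v. 2 mg/kg QD for 3 weeks. Tumour also imaged by IVIS, ROI […] taken 3 min after D-luciferin 150 mg/kg. Caliper volume V = length×width²/2, RTV = Vt/V0. T/C% = mean RTV treated / mean RTV control × 100.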
A general note: In xenograft studies the graft and the host belong to different species.

Data set [2] in a line: Intrinsic clearance in rat liver microsomes at 1 uM pre-incubated for 5 mins followed by NADP+ addition and measured up to 20 mins by LC-MS analysis. It is filed as ADME, Microsome. The settings on record: read-out: CLH. (Microsomes from liver hold many membrane-bound enzymes, among them those of drug oxidation.)
Data set [3] in a line: Potency index, ratio of compound half life in human liver microsomes to carfilzomib half life in human liver microsomes. It is filed as ADME, Microsome.
The target of data set [4] is Voltage-gated inwardly rectifying potassium channel KCNH2 (Homo sapiens, UniProt Q12809). As to the kind of experiment: Inhibition of human ERG in HEK293 cells assessed as effect on QT interval. It is filed as cell-based. The settings on record: human, hek293.
Data set [5] concerns RPMI-8226. The data set is described as follows: Cytotoxicity against human RPMI8226 cells assessed as cell viability measured after 72 hrs by celltiter96 aqueous cell proliferation assay. The settings on record: RPMI-8226, 72 h. The data set is classed as functional, cell-based. In outline:
(§1)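 Suspension cells in log phase plated at 5000 (RPMI8226) or 10000 (U266B1) cells per well. Viability read after 72 h by MTS-type CellTiter 96 AQueous One assay on a plate reader. IC50 reported, three repeats.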

Data set [6] addresses T1, Proteasome Macropain subunit MB1 (Homo sapiens, UniProt P28074).
T1 sequence (P28074 whole entry): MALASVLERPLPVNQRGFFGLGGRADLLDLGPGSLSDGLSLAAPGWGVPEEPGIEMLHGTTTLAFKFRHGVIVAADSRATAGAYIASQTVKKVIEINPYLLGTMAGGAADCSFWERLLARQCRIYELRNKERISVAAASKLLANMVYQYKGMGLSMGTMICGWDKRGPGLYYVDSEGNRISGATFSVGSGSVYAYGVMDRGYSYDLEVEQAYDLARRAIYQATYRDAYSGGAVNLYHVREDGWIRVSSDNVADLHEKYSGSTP
As to the kind of experiment: Inhibition of human chymotrypsin-like activity of 20S proteasome using Suc-LLVY-AMC as substrate pre-incubated for 10 mins followed by substrate addition and measured after 1 hr by spectrofluorimetry. The settings on record: read-out: IC50.

Data set [7] can be described thus: Intrinsic clearance in monkey liver microsomes at 1 uM pre-incubated for 5 min followed by NADP+ addition and measured up to 20 mins by LC-MS analysis. The data set is classed as ADME, Macaca mulatta, Microsome. The settings on record: rhesus monkey, read-out: CLH.
For the next data set, the system named is ARH-77. As to the kind of experiment: Antitumour activity against human ARH77 cells xenografted in nude mouse assessed as tumor growth at 5mg/kg, iv dosed at day 1 ,4, 8 ,11, 15 and 18 for 3 weeks and measured every 2 days by caliper method relative to control. The data set is classed as functional. In outline: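 Nude mice given subcutaneous 1 × 10^7 ARH77 cells. Randomized at mean tumour 100-150 mm3 into treatment and control groups, n = 5. Dosed i.v. 5 mg/kg on days 1, 4, 8, 11, 15 and 18 for 3 weeks. Tumours sized by caliper, V = length×width²/2, RTV = Vt/V0. T/C% = mean RTV treated / mean RTV control × 100.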

A short description of data set [8]: Half life in human liver microsomes at 1 uM pre-incubated for 5 mins followed by NADP+ addition and measured up to 20 mins by LC-MS analysis. The data set is classed as ADME, Microsome. In outline: (§2)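 Mixture held 1 µM compound, 0.5 mg/mL microsomal protein (in-house pooled Balb/c mouse or pooled human), 100 mM Tris-HCl pH 7.4, and an NADPH-generating system (5 mM isocitric acid, 0.2 U/mL isocitric dehydrogenase, 5 mM MgCl2, 1 mM NADP+). Preincubated 5 min at 37 °C, started with NADP+, sampled at 0, 5, 10, 20 min. Quenched with cold acetonitrile containing 1 µM phenytoin internal standard. Compound loss measured by LC-MS/MS. Controls omitted NADPH and/or microsomes.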

The nature of data set [9]: Half life in monkey liver microsomes at 1 uM pre-incubated for 5 mins followed by NADP+ addition and measured up to 20 mins by LC-MS analysis. The data set is classed as ADME, Macaca mulatta, Microsome. The settings on record: rhesus monkey.
Data set [10] can be described thus: Half life in rat liver microsomes at 1 uM pre-incubated for 5 mins followed by NADP+ addition and measured up to 20 mins by LC-MS analysis. The data set is classed as ADME, Microsome.
Data set [11] is described as follows: Half life in BALB/c mouse liver microsomes at 1 uM pre-incubated for 5 mins followed by NADP+ addition and measured up to 20 mins by LC-MS analysis. The data set is classed as ADME, Microsome. The method, boiled down: as §2
A short description of data set [12]: Half life in dog liver microsomes at 1 uM pre-incubated for 5 mins followed by NADP+ addition and measured up to 20 mins by LC-MS analysis. The data set is classed as ADME, Canis lupus familiaris, Microsome.
Data set [13] can be described thus: Intrinsic clearance in BALB/c mouse liver microsomes at 1 uM pre-incubated for 5 mins followed by NADP+ addition and measured up to 20 mins by LC-MS analysis. It is filed as ADME, Microsome. The settings on record: read-out: CLH. The method, boiled down:
as §2

Data set [14] is described as follows: Intrinsic clearance in human liver microsomes at 1 uM pre-incubated for 5 min followed by NADP+ addition and measured up to 20 mins by LC-MS analysis. The data set is classed as ADME, Microsome. The settings on record: read-out: CLH. In outline:
as §2

Another data set relates to U-266. As to the kind of experiment: Cytotoxicity against human U266B1 cells assessed as cell viability measured after 72 hrs by celltiter96 aqueous cell proliferation assay. It is filed as functional, cell-based. The settings on record: U-266, 72 h. In outline: as §1
Data set [15] can be described thus: Intrinsic clearance in dog liver microsomes at 1 uM pre-incubated for 5 mins followed by NADP+ addition and measured up to 20 mins by LC-MS analysis. The data set is classed as ADME, Canis lupus familiaris, Microsome. The settings on record: read-out: CLH.

Sequence of Voltage-gated inwardly rectifying potassium channel KCNH2 (Q12809 whole entry): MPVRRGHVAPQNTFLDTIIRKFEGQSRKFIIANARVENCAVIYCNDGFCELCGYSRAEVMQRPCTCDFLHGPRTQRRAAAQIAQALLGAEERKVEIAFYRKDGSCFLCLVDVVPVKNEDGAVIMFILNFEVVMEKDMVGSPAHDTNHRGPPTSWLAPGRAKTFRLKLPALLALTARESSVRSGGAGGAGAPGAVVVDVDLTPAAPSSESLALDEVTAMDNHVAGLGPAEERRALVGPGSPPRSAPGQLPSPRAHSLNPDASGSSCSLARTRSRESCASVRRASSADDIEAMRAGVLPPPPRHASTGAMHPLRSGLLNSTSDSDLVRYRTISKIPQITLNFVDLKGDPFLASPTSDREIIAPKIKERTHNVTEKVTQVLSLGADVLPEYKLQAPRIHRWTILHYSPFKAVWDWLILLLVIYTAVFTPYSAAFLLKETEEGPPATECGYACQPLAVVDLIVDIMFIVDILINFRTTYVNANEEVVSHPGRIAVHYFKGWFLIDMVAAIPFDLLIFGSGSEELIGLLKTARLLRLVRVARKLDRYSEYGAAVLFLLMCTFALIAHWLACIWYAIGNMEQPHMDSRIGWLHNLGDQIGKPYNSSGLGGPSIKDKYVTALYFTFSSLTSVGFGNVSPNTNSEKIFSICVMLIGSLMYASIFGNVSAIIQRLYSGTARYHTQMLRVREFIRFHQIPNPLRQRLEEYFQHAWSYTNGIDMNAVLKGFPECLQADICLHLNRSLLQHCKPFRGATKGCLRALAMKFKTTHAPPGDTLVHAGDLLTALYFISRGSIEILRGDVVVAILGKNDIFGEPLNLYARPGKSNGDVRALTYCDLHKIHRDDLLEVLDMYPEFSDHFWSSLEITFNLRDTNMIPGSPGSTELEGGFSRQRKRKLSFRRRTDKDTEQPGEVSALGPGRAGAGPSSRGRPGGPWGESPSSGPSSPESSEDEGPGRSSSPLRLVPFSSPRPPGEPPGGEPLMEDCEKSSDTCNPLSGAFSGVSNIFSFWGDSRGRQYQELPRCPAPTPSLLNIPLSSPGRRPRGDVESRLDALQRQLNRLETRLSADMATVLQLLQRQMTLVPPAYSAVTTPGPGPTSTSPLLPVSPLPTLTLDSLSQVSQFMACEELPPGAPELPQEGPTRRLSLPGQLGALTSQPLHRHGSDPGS

In the case of `CC(C)C[C@H](NC(=O)[C@H](Cc1cscn1)NC(=O)CN1CCOCC1)C(=O)N[C@@H](Cc1ccccc1)C(=O)N[C@@H](CC(C)C)C(=O)[C@@]1(C)CO1`, the values for the T/C in the data set with RPMI-8226 [1] and in the data set on ARH-77 were 49.5% and 37.6%, respectively. The microsomal CLint at 1 µM in [2] was 1020 µL/min/mg; in [7], 6560 µL/min/mg; in data set [13], 1250 µL/min/mg; in [14], 1300 µL/min/mg; in data set [15], 5710 µL/min/mg. Further, the Ratio in [3] worked out at 4. Moreover, the “inhibition (INH)” value in [4] is “Not Active”. Also, the IC50 with RPMI-8226 [5] is 0.0277 µM; in [6], 0.0368 µM; in the data set on U-266 it was 0.0245 µM. Also, the half-life at 1 µM in data set [8] came to 1.07 min; in data set [9], 0.211 min; in [10], 1.36 min; in data set [11], 1.1 min; in data set [12], 0.243 min.

These data come from ChEMBL document CHEMBL4393740, “Preparation and biological evaluation of soluble tetrapeptide epoxyketone proteasome inhibitors” (Bioorg Med Chem, 2019).
